Source: PubChem (SRMLSC)
Many of the other results were omitted from the sample, so hits are more common in it than they were.
PTEN del growth: growth suppression of PTEN-null HCT116, primary screen, cell-based, CellTiter-Glo; HCT116 PTEN-null viability, 60 h; hits give low values; viability, % at 10 µM; 140,000 compounds, 1.2% hits; AID 827, 2007;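 active = viability at or below a set limit, 4 SD under the median of all tested compounds, cut at about 3.7% in these data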;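 note: PTEN knockout HCT116 line with beta catenin targeted HCT116 as companion control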
H69AR inhibit: proliferation blockers of H69AR lung cancer cells, primary screen, cell-based, human, 86K library | H69AR lung tumor viability, ATP luminescence, 72 h; hits give low values | viability, % at 10 µM | 85,000 compounds, 6% hits;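 active = viability at or below 40%; inactive = viability above 40%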;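 note: multidrug resistant small cell line overexpressing MRP-1 efflux transporter; 100% = mean luminescence of untreated control wells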
bCat KO growth: primary screen for growth suppressors in beta-catenin knockout HCT116 cells (colon tumor, human); HCT116 beta-catenin knockout viability, CellTiter-Glo, 60 h; hits give low values; viability, % at 10 µM; 140,000 compounds, 1.5% hits;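 active = viability at or under a set limit, the compound median less 4 SD, cut at about 6% in these data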;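 note: 0% = Hyamine 1622 control at 20 µM and 100% = untreated cell control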
HUVEC prolif 384: inhibitors of HUVEC proliferation, primary screen, cell-based, 384-well; CellTiter-Glo luminescence, 72 h; hits give low values; viability, % at 10 µM (by protocol); 86,000 compounds, 1.1% hits; AID 648, 2007;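 active = viability at or below 30%; inactive = viability above 30%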;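 note: 100% = median luminescence of DMSO-only cell control wells on each plate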
Lung fibro prol: antiproliferative effect on LL 47 fibroblasts – human, LL 47 cells, CellTiter-Glo luminescence, primary screen; LL 47 human lung fibroblast viability, ATP luminescence; hits give low values; 85,000 compounds, 1.1% hits; AID 719, 2007; viability, % at 10 µM;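 active = viability at or below 50% in the single dose screen; inactive = viability above 50%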;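 note: compound exposure lasted 72 h before the ATP readout; 100% = median luminescence of untreated cell-only wells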
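Signal: luminescent ATP detection, CellTiter-Glo; assay system: LL 47 human lung fibroblasts; input: 1,150 cells/well; incubation: overnight cell rest, 72 h compound treatment at 37 °C; measure: % viability versus median cells-only luminescence; medium: IMEM growth medium with 15% fetal bovine serum; dosing: compound addition at 0.1% DMSO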
Numbers without * were called inactive.

`CC1=C(C(=O)OC(C)(C)C)C(c2cccs2)NC(=O)N1` (stereo unspecified) gave PTEN del growth 93 and bCat KO growth 90.
`COc1cc(OC)nc(NC(=S)NC(=O)c2ccccc2)n1` gave PTEN del growth 91 and bCat KO growth 87.
`O=C(N/N=C/c1cccnc1)C(O)c1ccccc1` (stereo unspecified) gave PTEN del growth 99 and bCat KO growth 88.
Screening O=C(Nc1ccc(Cl)cc1)c1cccs1 returned PTEN del growth 88, H69AR inhibit 95, bCat KO growth 82, HUVEC prolif 384 89 and Lung fibro prol 101.
Screening c1ccc2[nH]c(-c3ccnc4ccccc34)nc2c1 returned PTEN del growth 99, H69AR inhibit 48, bCat KO growth 91, HUVEC prolif 384 94 and Lung fibro prol 104.
Screening O=C1c2ccccc2NC(c2ccc(Cl)cc2Cl)N1O (stereo unspecified) returned PTEN del growth 8, bCat KO growth 3.5*, HUVEC prolif 384 80 and Lung fibro prol 72.
`Cc1nn(C)c(C)c1NC(=O)CSc1nc(-c2ccccc2Cl)nc2c1cnn2-c1ccccc1` gave PTEN del growth 74, H69AR inhibit 30*, bCat KO growth 89, HUVEC prolif 384 90 and Lung fibro prol 95.
Cc1ccc(NC2=Nc3ccccc3N3C2=Nc2c(c(C)nn2-c2ccccc2)C3c2ccc(O)c(O)c2)cc1 (stereo unspecified) was read as PTEN del growth 1.1*, H69AR inhibit 16*, bCat KO growth 1.2*, HUVEC prolif 384 15* and Lung fibro prol 37*.
Nc1nc(CN2CCN(c3ccccc3)CC2)nc(N2CCCc3ccccc32)n1 was read as PTEN del growth 104, bCat KO growth 96, HUVEC prolif 384 80 and Lung fibro prol 99.
Cc1sc2nc(SCC(=O)NCc3ccco3)n(C)c(=O)c2c1C was read as PTEN del growth 112, H69AR inhibit 90, bCat KO growth 99, HUVEC prolif 384 84 and Lung fibro prol 100.
Screening C=CCn1c(C)cc(C(=O)Cn2ncc(Cl)c(Cl)c2=O)c1C returned PTEN del growth 1.4* and bCat KO growth 1.7*.
`COc1ccc(OC)c(NC(=O)NC2(C(F)(F)F)Oc3ccccc3O2)c1` gave PTEN del growth 47, H69AR inhibit 13*, bCat KO growth 59, HUVEC prolif 384 69 and Lung fibro prol 95.
Screening COc1ccccc1-c1cc(C(F)(F)F)nc(S(=O)(=O)CCCC(=O)N2CCCCC2C)n1 (stereo unspecified) returned PTEN del growth 49 and bCat KO growth 48.
Screening Cc1ccc(S(=O)(=O)CCc2nc3ccccc3n2CCC#N)cc1 returned PTEN del growth 16, H69AR inhibit 14*, bCat KO growth 19, HUVEC prolif 384 100 and Lung fibro prol 113.
Screening Cc1ccc(NC(=O)c2oc3ccc(S(=O)(=O)N4CCOCC4)cc3c2C)cc1C returned PTEN del growth 62, H69AR inhibit 37*, bCat KO growth 62, HUVEC prolif 384 60 and Lung fibro prol 83.
Screening O=C(Cn1nnc(-c2ccccc2)n1)NCc1ccco1 returned PTEN del growth 87, H69AR inhibit 107, bCat KO growth 90, HUVEC prolif 384 102 and Lung fibro prol 99.
For O=C1/C(=C\c2cccnc2)Sc2ccccc21 the results were PTEN del growth 63 and bCat KO growth 65.
For CCOc1ccc(S(=O)(=O)n2cnc3cc(C)c(C)cc32)cc1 the results were PTEN del growth 98, H69AR inhibit 91, bCat KO growth 82, HUVEC prolif 384 85 and Lung fibro prol 100.
For Cc1cc(C)c(C#N)c(SCSCc2ccccc2)n1 the results were PTEN del growth 73, H69AR inhibit 103, bCat KO growth 60, HUVEC prolif 384 101 and Lung fibro prol 100.
Clc1ccc(OCc2nnc3n2N=C(c2ccc4c(c2)OCCO4)CS3)c(Cl)c1 was read as PTEN del growth 27, H69AR inhibit 38*, bCat KO growth 27, HUVEC prolif 384 77 and Lung fibro prol 87.
Screening O=C(c1ccc(Cl)c(S(=O)(=O)Nc2ccc(F)cc2)c1)N1CCN(c2ccccn2)CC1 returned PTEN del growth 88, H69AR inhibit 36*, bCat KO growth 80, HUVEC prolif 384 74 and Lung fibro prol 99.
For Cn1c(CCN2CCCCC2)nc2cc(NS(=O)(=O)c3ccc(F)cc3)ccc21 the results were PTEN del growth 42, H69AR inhibit 22*, bCat KO growth 19, HUVEC prolif 384 107 and Lung fibro prol 94.
`C=C(C)COc1ccc(-c2[nH]ncc2Oc2cccc(OC)c2)c(O)c1` gave PTEN del growth 24, H69AR inhibit 1.3*, bCat KO growth 17, HUVEC prolif 384 5.2* and Lung fibro prol 55.
CSc1nc2nccc(/C=C\c3ccccc3)n2n1 was read as PTEN del growth 4 and bCat KO growth 4.5*.
Cn1cnc([N+](=O)[O-])c1Oc1ccc2ccccc2c1 was read as PTEN del growth 50 and bCat KO growth 62.
`CN1CCN(C2=C(Cl)C(=O)N(c3ccc(Cl)c(Cl)c3)C2=O)CC1` gave PTEN del growth 86, H69AR inhibit 8.5*, bCat KO growth 81, HUVEC prolif 384 88 and Lung fibro prol 94.
C=CCNC(=O)Nc1ccc(Cl)cn1 was read as PTEN del growth 94 and bCat KO growth 99.
`Nc1ccc(-c2cc(-c3ccc(N)cc3)nc(-c3ccccc3)n2)cc1` gave PTEN del growth 93 and bCat KO growth 92.
CC(C)CCn1cnc2c(c1=O)c1nc3ccccc3nc1n2Cc1ccc2c(c1)OCO2 was read as PTEN del growth 80, H69AR inhibit 30*, bCat KO growth 79, HUVEC prolif 384 86 and Lung fibro prol 88.
Screening CCCOc1ccc(OCCN2CCCC(C)C2)cc1 (stereo unspecified) returned PTEN del growth 91 and bCat KO growth 98.
Screening COCCNC(=O)CSc1nnc(CCCN2C(=O)c3cccc4cccc(c34)C2=O)n1-c1ccccc1 returned PTEN del growth 91 and bCat KO growth 90.
`O=C(c1cn(-c2ccccc2)nc1-c1ccncc1)n1nnc2ccccc21` gave H69AR inhibit 8.1* and HUVEC prolif 384 67.
For CCOC(=O)c1c(NC(=S)NC(=O)c2ccc(Cn3cc(Cl)cn3)o2)sc2c1CCC(C)C2 (stereo unspecified) the results were PTEN del growth 1.5* and bCat KO growth 1.9*.
